Laboratory results taken from the RNAGym collection of RNA variant scans (doi:10.1126/science.aae0568).
Fewer inactive variants are shown than the library holds.

B1: tRNA (parent)
chain: GUUCCGUUGGCGUAAUGGUAACGCGUCUCCCUCCUAAGGAGAAGACUGCGGGUUCGAGUCCCGUACGGAACG

Variants of: B1
Experiment: yeast fitness relative to wild type (ratio to wild type); higher = fitter; tRNA-Arg(CCU), competitive growth, 37 C, YPD
How it was run: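 A pool of Saccharomyces cerevisiae strains, each with a tRNA-Arg(CCU) gene variant at the native genomic locus, was competed in YPD at 37°C for 24 hours across six parallel replicates. The variants had been chemically synthesised at a 3% per-site mutation rate over 69 sites, and gene amplicons before and after competition were read by 100-nucleotide paired-end sequencing. Darwinian fitness relative to wild type rested on changes in genotype frequencies. Genotypes required ≥ 100 starting reads, and estimates < 0.5 were set to 0.5.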

Variant	yeast fitness
A20C U35C G51C A57G C60G A70U	≤ 0.5
U19C U53C C61A G68A	≤ 0.5
U19C U35G A43G	0.598
U19C C49G G67U	0.599
A20C G39C C49U	≤ 0.5
U19C C33A A36C C55U	≤ 0.5
U19A U32C C49A	≤ 0.5
U19C A20C A70U	0.65
U19C A37U C62A U64C	0.725
A20C C30G	0.612
A20C C24G C27A G44A U59G A65C	≤ 0.5
U19C C22A G23A C34U A57C C66U A69C	≤ 0.5
A20G C31G C60G	≤ 0.5
A20G A40C A42U A43C G48A A69C	≤ 0.5
U19A G48A G68C	0.626
A20C A37C A43G C55U	≤ 0.5
A20C U28A C62U G67A	≤ 0.5
A20C A43C G68U	≤ 0.5
U19A G39C	0.742
U19A G39A	0.846
U19C A21G U26G C49U	0.745

Variant	yeast fitness
A20G G67U A69C	≤ 0.5
A20G C24U	0.9
A20C A70G	0.925
A20G G25A C62U A65C	0.813
U19G C22G C34U C49U	≤ 0.5
A20C G25A C31G C33U C34U G41C C60A C66U	≤ 0.5
A20G A40G G50C	0.574
U19A C22G C24U C33G	0.674
A20C C49U U59C	0.588
U19A U28C A69C	0.674
A20G G50A	0.905
U19C C33G A57G C61G	≤ 0.5
A20C A21U C30U C31A G63A	0.628
A20G G23A A65G	0.574
U19A C29U G67C A69G	≤ 0.5
U19A A57G	0.931
U19G G38A G50A	≤ 0.5
A20C C24U C49U	0.602
U19C A20U	0.941
A20G C29G G63C	≤ 0.5
U19C G25C G51C C60U A69U	≤ 0.5

Variant	yeast fitness
A20C A45U C55U	≤ 0.5
U19C G23A C29G	≤ 0.5
A20C A42G	0.842
U19A C46U G48A U53C	0.784
U19A C61A	0.673
U19A C61U	0.983
A20G C22U G50C G63C G67C	≤ 0.5
A20G C29A C49U G63A	≤ 0.5
U19A C49G G56U	0.558
A20C G48C A70C	0.649
U19C C24U C27G G38C A57U C60A C62G	≤ 0.5
A20G A40C A42U A43C	≤ 0.5
A20U A36G A43U	0.601
U19C C24U	0.969
U19A C24G C27U C30A A36G G52C	≤ 0.5
A20U A21U C34G G63C	≤ 0.5
U19C G48A C62A	0.91
A20G G23C C31U A57U C66U	≤ 0.5
A20C A37C	0.762
A20C C61U A69U	0.61
U19C A20U C29U G41C	≤ 0.5

Variant	yeast fitness
A20G U28C C62A	≤ 0.5
A20C C24U C27G C49A U53C C62G	≤ 0.5
A20C A69U	1.04
U19A G39A G44A	0.873
U19A C30A	0.812
A20G C22G C30U U54C	≤ 0.5
U19C C60A	0.547
A20G G25C C33G C60A	≤ 0.5
A20G G41C A70U	0.622
U19A U64A	0.807
U19G A37G A65U A69U	≤ 0.5
U19C G50A C55A C66A	0.516
U19C C31U C33G G41A C49G U54C G63A	≤ 0.5
A20G C24G G52C	≤ 0.5
A20G G25A C34A A36G G50C	≤ 0.5
A20G C29A A40U C62G	≤ 0.5
A20G A45U G63C	0.539
A20C C22U C61G	≤ 0.5
U19C G25A	0.969
U19C U47A A57C	≤ 0.5
A20U A36G G38A A40U A42G	≤ 0.5
